# Published values collected from several papers.
# CDK19: Cyclin-dependent kinase 19 (CDK19, Homo sapiens, UniProt Q9BWU1)
# CDK19 with cyclin C: Cyclin-dependent kinase 19, with cyclin C (CDK19, Homo sapiens, UniProt Q9BWU1)
SMILES,target,effect on,mode,technique,concentration,measurement,result
F[C@@H]1CCN(c2nccc(-c3cnn4ncccc34)n2)C1,CDK19,binding,,,1 µM,remaining binding,100%
O=C(Nc1cnn(-c2csc(C(=O)NC3COC3)c2)c1)Nc1c(F)cccc1Cl,CDK19 with cyclin C,enzyme activity,inhibitor,,5 µM,remaining activity,96.2%
C[C@@H]1CN(c2ccc3ncc(-c4ccc5[nH]nc(C6CC6)c5c4)n3n2)C[C@H](C)O1,CDK19,binding,,competition with immobilised ligand,0.5 µM,remaining binding,13%
Cc1ccc(C(=O)Nc2ccc(CN3CCN(C)CC3)c(C(F)(F)F)c2)cc1C#Cc1cnc2cccnn12,CDK19,enzyme activity,inhibitor,,23.5 nM,remaining activity,31%
CN1CCN(C(=O)c2ccc3cc(CCNc4ccnc5ccc(C#N)cc45)ccc3c2)CC1,CDK19,binding,,competition with immobilised ligand,2 µM,inhibition,> 85%
CC(C)(C)c1nc(-c2cccc(NS(=O)(=O)c3c(F)cccc3F)c2F)c(-c2ccnc(N)n2)s1,CDK19 with cyclin C,enzyme activity,inhibitor,radiometric,1 µM,remaining activity,94%
Cc1sc(C(=O)NC2COC2)cc1-n1cc(NC(=O)Nc2c(F)cccc2Cl)cn1,CDK19 with cyclin C,enzyme activity,inhibitor,,10 µM,remaining activity,98.1%
CC(C)(C)c1nc2c(s1)c1nc(N)ncc1c1ccc(NS(=O)(=O)c3c(F)cccc3F)c(F)c12,CDK19 with cyclin C,enzyme activity,inhibitor,radiometric,1 µM,remaining activity,98%
C[C@@H]1CCN(c2nccc(-c3cnn4ncccc34)n2)C1,CDK19,binding,,,1 µM,remaining binding,97%
